Drawing on ChEMBL document CHEMBL3856209, “Novel pyrazolopyridine derivatives as potential angiogenesis inhibitors: Synthesis, biological evaluation and transcriptome-based mechanistic analysis” (Eur J Med Chem, 2016), this text covers Activity, inhibition and IC50 for one compound.

The subject of series [1] is HUVEC (Homo sapiens). In words: Antiproliferative activity against human HUVEC cells assessed as decrease in VEGF-165-induced cell growth at 0.5 to 2 uM after 24 to 48 hrs by CyQUANT cell proliferation assay.
The target of series [2] is Vascular endothelial growth factor receptor 2 (Homo sapiens) (UniProt P35968). In words: Inhibition of VEGF-165-induced VEGFR2 autophosphorylation at Tyr1175 in serum-starved HUVEC at 2 uM preincubated for 2 hrs followed by VEGF-165 induction measured after 5 mins by Western blot analysis. The class given is cell-based. Put shortly: (§1)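 Serum-starved HUVEC were given 2 µM compound or vehicle for 2 h, then VEGF-165 (50 ng/mL) or PBS for 5 min. Lysates with equal protein were run on SDS-PAGE and immunoblotted for phospho-VEGFR2 (Tyr951, 996, 1056, 1175), p-AKT Ser473, p-ERK1/2 and the total proteins. Detection was by ECL with densitometry. Phospho signals were normalized to total protein, n = 3.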
Chain of Vascular endothelial growth factor receptor 2 (Homo sapiens) (P35968 whole entry): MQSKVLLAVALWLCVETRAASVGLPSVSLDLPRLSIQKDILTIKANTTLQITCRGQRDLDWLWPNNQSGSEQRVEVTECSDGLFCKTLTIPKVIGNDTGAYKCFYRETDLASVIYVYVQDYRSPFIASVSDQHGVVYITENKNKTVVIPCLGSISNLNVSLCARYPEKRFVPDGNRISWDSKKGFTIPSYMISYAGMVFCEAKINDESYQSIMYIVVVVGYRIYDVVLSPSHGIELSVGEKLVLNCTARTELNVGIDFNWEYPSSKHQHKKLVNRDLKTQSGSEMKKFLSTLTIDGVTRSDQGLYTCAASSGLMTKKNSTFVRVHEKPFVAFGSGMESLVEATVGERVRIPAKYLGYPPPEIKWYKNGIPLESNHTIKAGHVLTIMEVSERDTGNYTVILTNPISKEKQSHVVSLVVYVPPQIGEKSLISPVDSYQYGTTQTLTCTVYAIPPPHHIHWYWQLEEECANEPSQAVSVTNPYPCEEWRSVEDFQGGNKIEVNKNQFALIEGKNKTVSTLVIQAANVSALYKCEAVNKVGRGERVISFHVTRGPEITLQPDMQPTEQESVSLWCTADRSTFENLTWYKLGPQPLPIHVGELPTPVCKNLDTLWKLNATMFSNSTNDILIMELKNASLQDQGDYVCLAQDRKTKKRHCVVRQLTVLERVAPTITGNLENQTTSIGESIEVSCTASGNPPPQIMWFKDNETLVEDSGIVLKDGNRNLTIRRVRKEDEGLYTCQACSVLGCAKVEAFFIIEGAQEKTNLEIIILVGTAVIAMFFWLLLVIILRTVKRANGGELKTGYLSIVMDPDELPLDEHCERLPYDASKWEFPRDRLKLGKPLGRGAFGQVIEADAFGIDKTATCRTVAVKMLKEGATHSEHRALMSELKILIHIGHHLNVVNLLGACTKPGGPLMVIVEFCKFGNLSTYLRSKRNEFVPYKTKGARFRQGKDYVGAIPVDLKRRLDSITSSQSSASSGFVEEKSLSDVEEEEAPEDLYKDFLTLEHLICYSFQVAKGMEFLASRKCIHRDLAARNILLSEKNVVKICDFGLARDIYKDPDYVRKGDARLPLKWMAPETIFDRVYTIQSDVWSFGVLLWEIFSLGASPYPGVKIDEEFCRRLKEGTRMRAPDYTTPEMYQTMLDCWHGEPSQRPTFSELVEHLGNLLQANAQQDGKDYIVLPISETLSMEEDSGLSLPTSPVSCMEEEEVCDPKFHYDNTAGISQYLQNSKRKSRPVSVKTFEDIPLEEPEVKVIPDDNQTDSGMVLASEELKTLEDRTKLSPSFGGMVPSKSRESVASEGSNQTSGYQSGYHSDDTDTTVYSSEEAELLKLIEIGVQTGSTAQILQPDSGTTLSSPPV
In general terms: In western blotting, separated proteins are transferred to a membrane and probed.

Series [3] concerns EA.hy 926. As to the kind of experiment: Antiproliferative activity against human EAhy926 cells assessed as decrease in cell viability at 0.2 to 2 uM after 24 to 48 hrs in presence of 2.5% fetal bovine serum by MTT assay. The class given is functional, cell-based. Put shortly:
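EA.hy926 seeded at 4×10^3/well, adhered 24 h, and starved 4 h in 0.25% BSA medium. Then treated with compound or 0.1% v/v DMSO in medium with 2.5% FBS for 48 h. MTT 0.5 mg/mL for 4 h, A595 with 630 nm correction, cell number from a standard curve. Expressed as % of DMSO control; replicates from two independent experiments.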
A general note: Tetrazolium assays rely on reduction of a dye to a coloured formazan, in cell work by metabolically active cells.

Series [4] concerns HUVEC. In words: Antimigratory activity in HUVEC at 0.2 to 2 uM after 6 hrs in presence of 5% fetal bovine serum by transwell assay. Conditions: Homo sapiens. The class given is functional, cell-based. Put shortly:
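Serum-starved confluent HUVEC pre-treated overnight with compound or vehicle in 5% FBS medium. Then placed in the upper chamber of 8 µm-pore Transwells (6×10^4 cells/well) and allowed to migrate 6 h toward 5% FBS or starvation medium. Migrated cells fixed, H&E stained, and counted in five fields/well; expressed as % of control; replicates from two independent experiments.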

The subject of series [5] is HUVEC. As to the kind of experiment: Inhibition of total protein tyrosine kinase activity in serum-starved HUVEC at 1 to 4 uM after 2 hrs. The class given is cell-based. Conditions: Homo sapiens.
For series [6], the target named is Vascular endothelial growth factor receptor 2 (Homo sapiens) (UniProt P35968). As to the kind of experiment: Inhibition of VEGF-165-induced VEGFR2 autophosphorylation in serum-starved HUVEC assessed as decrease in ERK1/2 phosphorylation at 2 uM preincubated for 2 hrs followed by VEGF-165 induction measured after 5 mins by Western blot analysis. The class given is cell-based. Put shortly: as §1

Series [7] concerns Mus musculus. In words: Toxicity in C57BL/6 mouse allografted with mouse LLC cells at 0.05 to 0.2 mg/kg, ip administered thrice a week for 2 weeks starting 24 hrs before tumor implantation by clinical test. It is filed as organism-based. Conditions: in vivo. In outline: (§2)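 Male C57BL/6 mice, 6–8 weeks old, in groups of 5–6, received 5×10^5 LLC cells sc in the right flank. Compound (0.05–0.2 mg/kg) or DMSO vehicle was given ip thrice weekly for 2 weeks, starting 24 h before implantation. Mice were weighed and examined clinically every other day. At end-point, kidney, lung, spleen, liver and heart sections were H&E-stained and examined microscopically.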

The test system of series [8] is HUVEC. In words: Inhibition of VEGF-165-induced HUVEC chemotactic migration at 0.2 to 2 uM after 6 hrs by transwell assay. Conditions: Homo sapiens. It is filed as functional, cell-based. Put shortly: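 Serum-starved HUVEC were pre-treated overnight with compound or vehicle in 5% FBS medium. Cells were then seeded at 6×10^4 per upper Transwell chamber (8 µm pores) and migrated for 6 h toward VEGF-165 (50 ng/mL) or starvation medium. Migrated cells were ethanol-fixed, stained with H&E and counted in five fields per well. Results are % of control from at least two independent experiments.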

The subject of series [9] is Mus musculus. As to the kind of experiment: Toxicity in C57BL/6 mouse allografted with mouse LLC cells assessed as effect on vital organs at 0.05 to 0.2 mg/kg, ip administered thrice a week for 2 weeks starting 24 hrs before tumor implantation by haematoxylin-eosin staining-based microscopic analysis. It is filed as organism-based. The settings on record: in vivo. In outline: as §2

For series [10], the target named is Vascular endothelial growth factor receptor 2 (Homo sapiens) (UniProt P35968). As to the kind of experiment: Inhibition of VEGF-165-induced VEGFR2 autophosphorylation in serum-starved HUVEC assessed as decrease in AKT phosphorylation at 2 uM preincubated for 2 hrs followed by VEGF-165 induction measured after 5 mins by Western blot analysis. It is filed as cell-based. In outline:
as §1

Series [11] has as its system HUVEC. In words: Antiangiogenic activity in HUVEC assessed as inhibition of VEGF-165-induced tube formation at 0.2 to 2 uM after 24 hrs by matrigel assay. It is filed as functional, cell-based. Conditions: Homo sapiens. Put shortly: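 HUVEC seeded at 2×10^4 cells/well on growth factor-reduced Matrigel after pre-starvation, then given compound or vehicle (up to 0.1% v/v DMSO), with or without VEGF-165, for 24 h. Fixed in ice-cold ethanol and stained with haematoxylin-eosin. Tube-like structures counted in at least 5 fields/well and expressed as % of vehicle control; replicates from two independent experiments.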

The nature of series [12]: Antiproliferative activity against human EAhy926 cells assessed as decrease in cell viability after 24 to 48 hrs in presence of 2.5% fetal bovine serum by MTT assay. The settings on record: EA.hy 926. The class given is functional, cell-based. In outline:
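EA.hy926 in DMEM with 2.5% FBS exposed 48 h to serial 1:2 compound dilutions spanning 0.125–50 μM. Viable cells measured by MTT (0.5 mg/mL, 4 h, A595/630 nm). IC50 (mean ± SEM) fitted by non-linear regression from eight or more points.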

Series [13] has as its system HUVEC (Homo sapiens). In words: Antiproliferative activity against human HUVEC cells assessed as decrease in VEGF-165-induced cell growth at 0.5 to 2 uM after 24 to 48 hrs by MTT assay.
Series [14] deals with Lewis lung carcinoma. In words: Antiangiogenic activity in mouse LLC cells allografted in C57BL/6 mouse assessed as decrease of microvessel density in tumor at 0.2 mg/kg, ip administered thrice a week for 2 weeks starting 24 hrs before tumor implantation measured post last dose by IHC analysis. The class given is functional, organism-based. Put shortly: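 Male 6–8 week C57BL/6 mice (groups of 5–6) inoculated sc in the right flank with 5×10^5 LLC cells. Compound (0.2 mg/kg) or DMSO vehicle given ip thrice weekly for 2 weeks, starting 24 h before implantation. Tumors measured by caliper every other day. At end-point, anti-CD31 IHC (1:100) of tumor sections, with immunoreactive cells counted in six high-power fields.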

By IC50 is commonly meant the concentration that inhibits the measured activity by half.

SMILES strings stand for the structures. Activity calls are given as the source filed them. The rule behind the calls is not given here.

Consider `COc1ccc(Cn2nc(-c3ccccc3)c3cc(Nc4ccccc4)nc(N4CCNCC4)c32)cc1`, for which the result in series [1], in series [3], in series [4], in series [13] and in series [14] was Active. The inhibition result in series [2], in [5], in series [6], in series [8], in series [10] and in series [11] was “Active” each time. Besides, the Activity result in series [7] and in series [9] was “Non-Toxic” in each case. Further, the concentration for half-maximal inhibition (IC50) in series [12] was 14.1 µM.
